Results: ChEMBL document CHEMBL1828506, “New fluorine-containing hydrazones active against MDR-tuberculosis” (Eur J Med Chem, 2011)
≈ marks a conversion by molar mass, not a printed value.

What was measured:
[1] = system: Mycobacterium tuberculosis; assay: Antimycobacterial activity against Mycobacterium tuberculosis H37Rv ATCC 27294 after 28 days by colony forming unit determination; format: functional; conditions: H37Rv ATCC 27294, 672 h
In short: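 Compounds added to Sula liquid medium as DMSO solutions (DMSO at most 2%), incubated at 37 °C for 28 days. MIC is the lowest concentration giving visible growth inhibition. Activity was confirmed by CFU counts after subculture onto drug-free Löwenstein-Jensen solid medium.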

[2] = Selectivity index, ratio of IC50 for human HepG2 cells to MIC for Mycobacterium tuberculosis H37Rv ATCC 27294; format: functional
Mycobacterium avium [3] = assay: Antimycobacterial activity against Mycobacterium avium CNTC 330/88 after 14 days; format: functional; conditions: CNTC 330/88, 336 h
Mycobacterium avium [4] = assay: Antimycobacterial activity against Mycobacterium avium CNTC 330/88 after 21 days; format: functional; conditions: CNTC 330/88, 504 h
Mycobacterium kansasii [5] = assay: Antimycobacterial activity against Mycobacterium kansasii CNTC My 235/80 after 7 days; format: functional; conditions: CNTC My 235/80, 168 h
Mycobacterium kansasii [6] = assay: Antimycobacterial activity against Mycobacterium kansasii CNTC My 235/80 after 14 days; format: functional; conditions: CNTC My 235/80, 336 h
Mycobacterium kansasii [7] = assay: Antimycobacterial activity against Mycobacterium kansasii CNTC My 235/80 after 21 days; format: functional; conditions: CNTC My 235/80, 504 h
Mycobacterium kansasii [8] = assay: Antimycobacterial activity against Mycobacterium kansasii CNTC 6509/96 after 7 days; format: functional; conditions: CNTC 6509/96, 168 h
Mycobacterium kansasii [9] = assay: Antimycobacterial activity against Mycobacterium kansasii CNTC 6509/96 after 14 days; format: functional; conditions: CNTC 6509/96, 336 h
Mycobacterium kansasii [10] = assay: Antimycobacterial activity against Mycobacterium kansasii CNTC 6509/96 after 21 days; format: functional; conditions: CNTC 6509/96, 504 h
HepG2 = assay: Cytotoxicity against human HepG2 cells measured after overnight incubation by MTT assay; format: cell-based
In short: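 HepG2 cells in phenol-red-free RPMI-1640 with 10% FCS, 2 mM L-glutamine and gentamycin, seeded at 5 × 10³ per well. After 24 h at 37 °C, cells were exposed overnight to compound in serum-free medium. MTT (2 mg/mL) for 4 h, formazan dissolved in DMSO, read as OD540 minus OD620. % cytotoxicity versus untreated controls; IC50 taken from dose-response curves. Two independent experiments, 4–8 parallel measurements.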

PBMC = assay: Cytotoxicity against human PBMC measured after overnight incubation by MTT assay; format: cell-based
In short: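 Freshly prepared human PBMC in phenol-red-free RPMI-1640 with 10% FCS, 2 mM L-glutamine and gentamycin, 2.0 × 10⁵ cells per well. After 24 h at 37 °C, overnight compound exposure in serum-free medium. MTT for 4 h, formazan in DMSO, OD540 minus OD620. % cytotoxicity versus controls; IC50 from dose-response curves. Two independent experiments.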

[11] = Hydrolytic stability of the compound in aqueous buffer at pH 7.4 after 48 hrs by HPLC analysis; format: physicochemical; conditions: pH 7.4, 48 h
In short: (§1)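 Compound added from DMSO stock to 100 mM buffer (phosphate at pH 3 and 7.4, acetate at pH 5), final 3 nmol/mL. Sampled at set times up to 48 h, in triplicate. Parent compound and ciprofloxacin/formylciprofloxacin quantified by isocratic RP-18 HPLC with fluorescence detection (276/442 nm). Half-life given with 95% confidence intervals.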

[12] = Hydrolytic stability of the compound in aqueous buffer assessed as half life at pH 3 after 48 hrs by HPLC analysis; format: physicochemical; in short: as §1
[13] = Hydrolytic stability of the compound in aqueous buffer assessed as half life at pH 5 after 48 hrs by HPLC analysis; format: physicochemical; in short: as §1
[14] = Metabolic stability in rat plasma assessed as parent compound remaining after 48 hrs by HPLC analysis; format: ADME, cell-free; conditions: read-out: Stability
In short: (§2)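 Compound spiked into rat plasma from DMSO stock, final 3 nmol/mL. 100 µL aliquots taken at set times and precipitated with an equal volume of acetonitrile. Gradient RP-18 HPLC (phosphate pH 2.0/acetonitrile) with fluorescence detection. Six runs: three to 48 h and three extended to 96 h. Result expressed as % parent compound remaining.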

[15] = Metabolic stability in rat plasma assessed as parent compound remaining after 96 hrs by HPLC analysis; format: ADME, cell-free; conditions: read-out: Stability; in short: as §2
SH-SY5Y = assay: Cytotoxicity against human SH-SY5Y cells measured after overnight incubation by MTT assay; format: cell-based
In short: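 SH-SY5Y neuroblastoma cells in phenol-red-free DMEM with 10% FCS, 2 mM L-glutamine, gentamycin and 1% NEAA, 7.5 × 10³ per well. After 24 h at 37 °C, overnight compound exposure in serum-free medium. MTT readout (OD540 minus OD620) against untreated controls; IC50 from dose-response curves. Two independent experiments.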

| SMILES | MIC [1] | Selectivity Index [2] | MIC (Mycobacterium avium [3]) | MIC (Mycobacterium avium [4]) | MIC (Mycobacterium kansasii [5]) | MIC (Mycobacterium kansasii [6]) | MIC (Mycobacterium kansasii [7]) | MIC (Mycobacterium kansasii [8]) | MIC (Mycobacterium kansasii [9]) | MIC (Mycobacterium kansasii [10]) | IC50 (HepG2) | IC50 (PBMC) | Stability [11] | half-life [12] | half-life [13] | remaining at 48 h [14] | remaining at 96 h [15] | IC50 (SH-SY5Y) |
| --- | --- | --- | --- | --- | --- | --- | --- | --- | --- | --- | --- | --- | --- | --- | --- | --- | --- | --- |
| O=C(O)c1ccc(N/C=N/NC(=O)c2ccccc2F)cc1O | 2 µg/mL (≈ 6.3 µM) | 192.06 | 32 µM (≈ 10.2 µg/mL) | 62.5 µM (≈ 19.8 µg/mL) | 32 µM (≈ 10.2 µg/mL) | 32 µM (≈ 10.2 µg/mL) | 62.5 µM (≈ 19.8 µg/mL) | 32 µM (≈ 10.2 µg/mL) | 62.5 µM (≈ 19.8 µg/mL) | 62.5 µM (≈ 19.8 µg/mL) | 1210 µM | 1210 µM |  |  |  |  |  |  |
| O=C(N/N=C/N1CCN(c2cc3c(cc2F)c(=O)c(C(=O)O)cn3C2CC2)CC1)c1ccc(F)cc1 | 1 µg/mL (≈ 2.02 µM) | 634.29 | 62.5 µM (≈ 31 µg/mL) | 125 µM (≈ 61.9 µg/mL) | 4 µM (≈ 1.98 µg/mL) | 4 µM (≈ 1.98 µg/mL) | 8 µM (≈ 3.96 µg/mL) | 8 µM (≈ 3.96 µg/mL) | 8 µM (≈ 3.96 µg/mL) | 16 µM (≈ 7.93 µg/mL) | > 1280 µM | > 763 µM | Stable | 174 min | 708 min | 87% | 82% |  |
| O=C(N/N=C/N1CCN(c2cc3c(cc2F)c(=O)c(C(=O)O)cn3C2CC2)CC1)c1cccc(C(F)(F)F)c1 | 2 µg/mL (≈ 3.67 µM) | 87.79 | 250 µM (≈ 136 µg/mL) | 250 µM (≈ 136 µg/mL) | 2 µM (≈ 1.09 µg/mL) | 2 µM (≈ 1.09 µg/mL) | 4 µM (≈ 2.18 µg/mL) | 1 µM (≈ 0.545 µg/mL) | 1 µM (≈ 0.545 µg/mL) | 2 µM (≈ 1.09 µg/mL) | > 322 µM | > 322 µM |  |  |  |  |  |  |
| O=C(N/N=C/N1CCN(c2cc3c(cc2F)c(=O)c(C(=O)O)cn3C2CC2)CC1)c1ccc(C(F)(F)F)cc1 | 1 µg/mL (≈ 1.83 µM) | 189.21 | 32 µM (≈ 17.5 µg/mL) | 62.5 µM (≈ 34.1 µg/mL) | 2 µM (≈ 1.09 µg/mL) | 2 µM (≈ 1.09 µg/mL) | 4 µM (≈ 2.18 µg/mL) | 1 µM (≈ 0.545 µg/mL) | 1 µM (≈ 0.545 µg/mL) | 2 µM (≈ 1.09 µg/mL) | 347 µM | 347 µM |  |  |  |  |  |  |
| O=C(N/N=C/Nc1ccc(C(=O)O)c(O)c1)c1cccc(F)c1 | 2 µg/mL (≈ 6.3 µM) | 148.25 | 32 µM (≈ 10.2 µg/mL) | 62.5 µM (≈ 19.8 µg/mL) | 32 µM (≈ 10.2 µg/mL) | 62.5 µM (≈ 19.8 µg/mL) | 62.5 µM (≈ 19.8 µg/mL) | 32 µM (≈ 10.2 µg/mL) | 32 µM (≈ 10.2 µg/mL) | 32 µM (≈ 10.2 µg/mL) | 934 µM | 934 µM |  |  |  |  |  |  |
| NC(=O)c1cnccn1 [PYRAZINAMIDE] |  |  | 500 µM (≈ 61.6 µg/mL) | > 1000 µM | 500 µM (≈ 61.6 µg/mL) | > 1000 µM | > 1000 µM | 125 µM (≈ 15.4 µg/mL) | 1000 µM (≈ 123 µg/mL) | 1000 µM (≈ 123 µg/mL) |  |  |  |  |  |  |  |  |
| O=C(N/N=C/Nc1ccc(C(=O)O)c(O)c1)c1cccc(C(F)(F)F)c1 | 4 µg/mL (≈ 10.9 µM) |  | 250 µM (≈ 91.8 µg/mL) | 500 µM (≈ 184 µg/mL) | 32 µM (≈ 11.8 µg/mL) | 125 µM (≈ 45.9 µg/mL) | 125 µM (≈ 45.9 µg/mL) | 62.5 µM (≈ 23 µg/mL) | 62.5 µM (≈ 23 µg/mL) | 62.5 µM (≈ 23 µg/mL) |  |  |  |  |  |  |  |  |
| O=C(N/N=C/Nc1ccc(C(=O)O)c(O)c1)c1ccc(F)cc1 | 4 µg/mL (≈ 12.6 µM) |  | 32 µM (≈ 10.2 µg/mL) | 125 µM (≈ 39.7 µg/mL) | 32 µM (≈ 10.2 µg/mL) | 62.5 µM (≈ 19.8 µg/mL) | 62.5 µM (≈ 19.8 µg/mL) | 32 µM (≈ 10.2 µg/mL) | 32 µM (≈ 10.2 µg/mL) | 32 µM (≈ 10.2 µg/mL) |  |  |  |  |  |  |  |  |
| O=C(O)c1cn(C2CC2)c2cc(N3CCNCC3)c(F)cc2c1=O [CIPROFLOXACIN] | 0.5 µg/mL (≈ 1.51 µM) | 333.33 | 62.5 µM (≈ 20.7 µg/mL) | 62.5 µM (≈ 20.7 µg/mL) | 1 µM (≈ 0.331 µg/mL) | 2 µM (≈ 0.663 µg/mL) | 2 µM (≈ 0.663 µg/mL) | 1 µM (≈ 0.331 µg/mL) | 1 µM (≈ 0.331 µg/mL) | 2 µM (≈ 0.663 µg/mL) | > 500 µM | > 500 µM |  |  |  |  |  | > 500 µM |
